Experimental findings from ChEMBL document CHEMBL4177577, “Lipophilic methylene violet analogues as modulators of mitochondrial function and dysfunction” (Bioorg Med Chem, 2017) are described below.

Data set [1] deals with Friedreich's ataxia lymphocyte. Description: Inhibition of ROS generation in human Friedreich's ataxia lymphocytes at 250 and 2500 nM incubated for 16 hrs by DCFH-DA staining based FACS method. It is filed as functional, cell-based. The method, boiled down: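 FRDA lymphocytes (GM15850; 5×10^5 cells/mL) were pretreated with compound for 16 h at 37 °C, then exposed to 5 mM diethyl maleate for 80 min to deplete glutathione. Cells were loaded with 10 μM DCFH-DA in PBS with 20 mM glucose for 25 min at 37 °C and DCF was read by flow cytometry (10,000 events). Median fluorescence is given as % of the DEM-treated control; duplicates in two runs.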

The subject of data set [2] is Friedreich's ataxia lymphocyte. Description: Increase in ATP level in human Friedreich's ataxia lymphocytes at 0.1 uM incubated for 24 hrs by luminescence based assay. It is filed as functional, cell-based. The method, boiled down: (§1)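 Lymphocytes (2×10^5 cells/mL) were treated with compound at final 0.1, 0.5 or 5 μM (DMSO <0.5%) in glucose-free medium (25 mM galactose) for 24 h at 37 °C. Total intracellular ATP was read by a bioluminescence kit and given as % of untreated control. Data are the mean of at least three independent experiments.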

The nature of data set [3]: Induction of mitochondrial membrane potential preservation in human Friedreich's ataxia lymphocytes assessed as JC1 dye monomer level at 5 uM pre-incubated for 16 hrs by JC1 staining based assay (reference value: 10.1%).
In data set [4] the test system is Friedreich's ataxia fibroblast (Homo sapiens). Description: Cytoprotection against buthionine sulfoximine-induced cytotoxicity in human Friedreich's ataxia fibroblasts assessed as increase in cell viability at 25 to 1000 nM pre-incubated before buthionine sulfoximine challenge for 48 hrs by Live/Dead cell viability assay.
Data set [5] is described as follows: Cytotoxicity in human Friedreich's ataxia lymphocytes assessed as reduction in cell viability at 2.5 uM incubated for 48 hrs by Live/Dead cell viability assay. The conditions noted are these: friedreich's ataxia lymphocyte. The format is cell-based. Summed up: (§2)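 FRDA lymphocytes (5×10^5 cells/mL) were kept in glucose-free medium (25 mM galactose) with compound at 37 °C and 5% CO₂ for 24 or 48 h. Cells were washed, stained with 0.1 μM calcein AM (live) and 0.2 μM EthD-1 (dead) for 15 min at 37 °C and analysed by flow cytometry (10,000 events). Duplicates were run in two independent runs.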

Data set [6] in a line: Cytotoxicity in human Friedreich's ataxia lymphocytes assessed as reduction in cell viability at 2.5 uM incubated for 24 hrs by Live/Dead cell viability assay. It is filed as cell-based. The conditions noted are these: friedreich's ataxia lymphocyte. The method, boiled down:
as §2

Data set [7] in a line: Reduction in ATP level in human Friedreich's ataxia lymphocytes at 5 uM incubated for 24 hrs by luminescence based assay. The format is ADME, cell-based. To be noted: friedreich's ataxia lymphocyte. Summed up:
as §1

Data set [8] has as its system Friedreich's ataxia lymphocyte. Description: Increase in ATP level in human Friedreich's ataxia lymphocytes at 0.5 uM incubated for 24 hrs by luminescence based assay. It is filed as functional, cell-based. The method, boiled down: as §1
Data set [9] relates to Friedreich's ataxia lymphocyte. Description: Cytoprotection against rotenone-induced cytotoxicity in human Friedreich's ataxia lymphocytes assessed as increase in cell viability at 0.25 and 2.5 uM pre-incubated for 12 hrs in glucose-free media followed by rotenone challenge for 24 hrs by Live/Dead cell viability assay. It is filed as functional, cell-based. Summed up: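 FRDA lymphocytes (5×10^5 cells/mL) in glucose-free medium with 25 mM galactose were pretreated with compounds at 37 °C, then exposed to 50 nM rotenone for 24 h. Cells were stained with 0.1 μM calcein AM and 0.2 μM EthD-1 for 15 min at 37 °C and run on flow cytometry (10,000 events). Live cells are given as % of control; two independent runs in duplicate.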

Data set [10] in a line: Induction of mitochondrial membrane potential preservation in human Friedreich's ataxia lymphocytes assessed as JC1 dye aggregates level at 5 uM pre-incubated for 16 hrs by JC1 staining based assay (reference value: 69.8%).
Data set [11] concerns Friedreich's ataxia lymphocyte. Description: Effect on ATP level in human Friedreich's ataxia lymphocytes at 100 to 5000 nM incubated for 24 hrs by luminescence based assay. The format is functional, cell-based. Summed up:
as §1

The species entered for another data set is Bos taurus. Description: Effect on NADH-ubiquinone oxidoreductase in bovine heart submitochondrial particles assessed as induction of electron flow from complex-1 by measuring NADH oxidation at 5 uM in presence of 50 nM rotenone using NADH and coenzyme Q1 by spectrophotomery. Summed up:
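Submitochondrial particles (30 μg/mL) were preincubated 5 min at 30 °C with compound in 50 mM phosphate buffer, pH 7.4, with 0.25 M sucrose, 1 mM MgCl₂, 2 μM antimycin A and 2 mM KCN. The reaction was started with 75 μM NADH plus 15 μM coenzyme Q₁, and NADH loss was followed at 340 nm. Values are the mean of two independent experiments in duplicate.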

Data set [12] relates to Friedreich's ataxia lymphocyte. Description: Effect on ATP level in human Friedreich's ataxia lymphocytes at 100 nM incubated for 24 hrs by luminescence based assay. The format is functional, cell-based. Summed up: as §1

The source made the active and inactive calls. No cut-off for these calls is given here.

Consider `CCCCCCCCCCCCCCCN(C)c1ccc2nc3ccc(=O)cc-3sc2c1`, for which the “ROS generation inhibition (qualitative)” value in data set [1] is “Dose-dependent effect”. In addition, the result in [2], in [8] and in data set [9] was Active. Also, the Activity in data set [3] is 14.7%; in data set [4], “Dose-dependent effect”; in data set [5] it was “Non-Toxic”; in [6] it was “Non-Toxic”; in [7], “Toxic”; in data set [10] it was 85.2%.
On to `CN(C)c1ccc2nc3ccc(N(C)C)cc3[s+]c2c1.[Cl-]` [METHYLENE BLUE ANHYDROUS], for which the Activity in [3] was 58.1%; in [5] it was “Toxic”; in [6], “Toxic”; in data set [10], 41.7%.
`CCCCCCCCCCCCCCCN(CCCCCCCCCCCCCCC)c1ccc2nc3ccc(=O)cc-3sc2c1`: the “ROS generation inhibition (qualitative)” value in data set [1] was “Active”. In addition, the Activity in data set [3] is 11.7%; in data set [4], “Dose-dependent effect”; in data set [5] it was “Non-Toxic”; in [6], “Non-Toxic”; in data set [10], 88.2%. Besides, the result in [11] was inactive. In data set [9], the result was Active.
For the compound `CCCCCCCCCCCCCCCN(CCCC)c1ccc2nc3ccc(=O)cc-3sc2c1`, the “ROS generation inhibition (qualitative)” value in [1] is “Dose-dependent effect”. Also, the outcome (in data set [2]; in the data set filed under Bos taurus; in [8]; in data set [9]) was Active. The Activity in data set [3] was 10.6%; in data set [4] it was “Dose-dependent effect”; in data set [5], “Non-Toxic”; in data set [6], “Non-Toxic”; in [7] it was “Toxic”; in [10] it was 89.3%.
In the case of `CCCCCCCCCCN(CCCCCCCCCC)c1ccc2nc3ccc(=O)cc-3sc2c1`, the “ROS generation inhibition (qualitative)” value in [1] is “Active”. Moreover, the Activity in data set [3] is 14.3%; in data set [4], “Dose-dependent effect”; in data set [5] it was “Non-Toxic”; in data set [6] it was “Non-Toxic”; in data set [10], 85.7%. Besides, in [11], the outcome was inactive. In addition, the result in data set [9] was Active.
With `CN(C)c1ccc(C(=C2C=CC(=[N+](C)C)C=C2)c2ccc(N(C)C)cc2)cc1.[Cl-]` [GENTIAN VIOLET], the “ROS generation inhibition (qualitative)” value in [1] was “Active”. In addition, the Activity amounted to 27.3% in data set [3] and 72.6% in data set [10]. For the same compound, the outcome in data set [12] was inactive. Besides, the outcome (in the data set filed under Bos taurus; in data set [9]) was Active.
In the case of `CCCCN(CCCC)c1ccc2nc3ccc(=O)cc-3sc2c1`, in [1], the “ROS generation inhibition (qualitative)” value is “Active”. Further, the Activity in [3] was 25.6%; in data set [4], “Dose-dependent effect”; in [5] it was “Toxic”; in [10], 74.2%. Further, the outcome in [12] was inactive. Further, in data set [9], the outcome was Active.
For the compound `CN(C)c1ccc2nc3ccc(=[N+](C)C)cc-3sc2c1`, the result in [12] was inactive. Besides, the outcome (in the data set filed under Bos taurus; in data set [9]) was Active.
